From PubChem BioAssay
Hits are enriched below; roughly 1% of the tested compounds scored in any of these assays.
ERp5 block: ERp5 (human) disulfide isomerase inhibition; AID 651711; ERp5 insulin aggregation, absorbance 650 nm, 90 min; inhibition, % at 9.99 µM; 350,000 tested, 0.05% active;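 active = mean replicate inhibition above about 25%, with every replicate also reaching it, limit read from the data, passing the limit was not always enough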
Target sequence (Q15084 whole entry, looked up): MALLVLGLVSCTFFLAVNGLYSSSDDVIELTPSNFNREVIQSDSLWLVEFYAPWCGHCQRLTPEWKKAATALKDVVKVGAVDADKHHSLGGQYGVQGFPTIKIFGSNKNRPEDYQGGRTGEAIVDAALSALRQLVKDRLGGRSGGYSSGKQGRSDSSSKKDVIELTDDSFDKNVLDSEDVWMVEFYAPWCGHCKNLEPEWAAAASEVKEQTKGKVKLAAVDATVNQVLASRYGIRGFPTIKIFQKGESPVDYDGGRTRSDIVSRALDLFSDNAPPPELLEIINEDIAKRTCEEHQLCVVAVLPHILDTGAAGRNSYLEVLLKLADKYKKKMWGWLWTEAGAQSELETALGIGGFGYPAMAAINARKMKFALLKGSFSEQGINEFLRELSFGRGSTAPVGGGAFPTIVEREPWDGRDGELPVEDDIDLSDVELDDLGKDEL
PvdQ acylase: P. aeruginosa PvdQ acylase inhibition | AID 488965 | purified PvdQ acylase, fluorescence plate reader | 340,000 tested, 0.063% active | inhibition, % at 10 µM; in the data active = inhibition above about 30%, passing the limit was not always enough;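 also: 0% = vehicle neutral wells and 100% = reference inhibitor wells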
IMP-1 inh: blocks Pseudomonas aeruginosa IMP-1 metallo-beta-lactamase; purified IMP-1, nitrocefin hydrolysis, epi-absorbance fluorescence; inhibition, % at 5.6 µM; 290,000 tested, 0.45% active; AID 1556;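 active = inhibition above the mean plus 3 SD of all compounds in the same screening run, cut at about 4.5% in these data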;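 also: 0% = IMP-1 with DMSO and 100% = DMSO wells lacking enzyme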
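System: purified IMP-1; amount: IMP-1 0.2 nM before substrate addition; compound: single dose, 5.6 µM; times: 25 °C, 15 min preincubation, 25 min reaction; signal: Epi-absorbance via hydrolysed-nitrocefin quenching of white-plate fluorescence, 480/530 nm, EDTA stop; benchmarks: DMSO with and without IMP-1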
PDI turbidity: PDI (human) enzyme inhibition | P07237 | PDI insulin aggregation turbidity, A650, 90 min | inhibition, % at 10 µM | 350,000 tested, 0.052% active | AID 588391;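 active = mean inhibition across replicates of 30% or more, whatever share of single replicates reach that level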
PglD DTNB: PglD (C. jejuni) enzyme inhibition. 360,000 tested, 0.098% active. inhibition, % at 12.5 µM. purified PglD enzyme, DTNB colorimetric CoA detection. AID 602405; in the data active = inhibition above about 16%, passing the limit was not always enough
VIM-2 inhibitor: inhibitors of Pseudomonas aeruginosa VIM-2 metallo-beta-lactamase; inhibition, % at 5.6 µM; 290,000 tested, 0.89% active; purified VIM-2, nitrocefin hydrolysis, epi-absorbance fluorescence;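 active = inhibition above the mean of all tested compounds plus 3 SD, cutoff set per screening run, cut at about 7.5% in these data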;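 also: red hydrolysis product quenches plate fluorescence so inhibitors raise well fluorescence; 0% = enzyme with DMSO and 100% = DMSO without enzyme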
* hit, by the source's call; nt = not tested or not shown.

SMILES | ERp5 block | PvdQ acylase | IMP-1 inh | PDI turbidity | PglD DTNB | VIM-2 inhibitor
CCCc1cc(NCCCN2CCOCC2)n2c(nc3ccccc32)c1C#N | nt | -26.7 | -0.3 | -5.9 | -3.2 | 8.0*
Cc1cnc(NC(=O)Cc2ccc(C)c(C)c2)s1 | 7.1 | 4.0 | 8.7* | -7.6 | 2.5 | -4.0
c1ccc(-n2nnnc2Oc2ccc(-n3ccnc3)cc2)cc1 | nt | -5.8 | -3.5 | -7.5 | 3.6 | 10.9*
COc1ccc(/C(C)=N/NC(=O)c2nnn(-c3nonc3N)c2-c2cccs2)cc1 | 5.7 | -2.9 | -2.8 | -10.9 | -2.9 | -1.0
CC[C@H](C)[C@@H]1NC(=O)c2cc([N+](=O)[O-])cc(I)c2NCC[C@@H](C(N)=O)NC(=O)[C@H](CCCN=C(N)N)NC1=O | -7.3 | nt | -3.4 | nt | nt | -2.2
C[C@@H]1CN([C@@H](C)CO)C(=O)c2cc(-c3cccc(C#N)c3)cnc2O[C@@H]1CN(C)Cc1cncnc1 | 2.3 | nt | nt | nt | -1.5 | nt
O=C(NCC[C@H]1CC[C@@H](NC(=O)C2CCCC2)[C@@H](CO)O1)c1cnccn1 | -0.9 | nt | nt | nt | 4.1 | nt
C[C@@H]1CN([C@@H](C)CO)C(=O)c2cc(-c3cccnc3)cnc2O[C@H]1CN(C)C(=O)Nc1ccc2c(c1)OCO2 | 2.1 | nt | nt | nt | 0.9 | nt
COc1cc(C2NC(=O)NC(C)=C2C(=O)Nc2cccc(C)c2C)cc(OC)c1OC (stereo unspecified) | nt | -10.6 | -3.2 | -1.3 | -1.6 | -3.1
O=C(C[C@@H]1C=C[C@@H](NC(=O)Nc2ccc(C(F)(F)F)cc2)[C@H](CO)O1)NCCN1CCCC1 | 7.9 | nt | nt | nt | 0.4 | nt
CCCCN(C(=O)C1=CC=CN2CCS(=O)(=O)N=C12)c1ccccc1 | 1.0 | 13.5 | nt | 36.6* | -4.6 | nt
COc1ccc(-c2cc(=O)oc3cc(O)ccc23)cc1 | -5.7 | 22.1 | -0.9 | -4.1 | nt | 8.6*
O=C1/C(=C/c2ccc([N+](=O)[O-])cc2)Oc2cc(O)ccc21 | -0.8 | 69.3* | -6.9 | 15.7 | nt | 1.5
CCCCN(CC)CCNC(=O)CCC(=O)Nc1ccc2nc(N3CCN(C)CC3)cc(C)c2c1 | 4.1 | -5.0 | -0.8 | 3.3 | 4.7 | 7.8*
Cc1ccc(N/C(N)=N/c2nc3c(c(=O)[nH]2)CCCC3)c(C)c1 | nt | 2.5 | 5.0* | -11.7 | -0.7 | -1.4
C[C@@H]1CN([C@H](C)CO)C(=O)Cc2cc(NC(=O)Nc3ccccc3)ccc2O[C@@H]1CN(C)C(=O)Nc1ccc(F)cc1 | -0.7 | nt | nt | nt | -2.7 | nt
CCCCC(=O)N/N=C/c1ccc(-c2ccc([N+](=O)[O-])cc2)o1 | 2.0 | 5.8 | 1.1 | -5.3 | nt | -2.4
O=C(CSc1nnc(-c2cccs2)n1CC1CCCO1)N1CCCC1 (stereo unspecified) | -19.1 | -1.9 | -1.6 | 2.1 | 3.6 | -2.0
COc1cccc(-c2ccc([C@@H]3[C@@H](CO)N4C(=O)CN(C(=O)NC(C)C)C[C@@H]34)cc2)c1 | -0.3 | nt | nt | nt | nt | nt
Cc1ccc(-c2nc3c(c(SCC(=O)N4CCOCC4)n2)Cc2c(CO)cnc(C)c2O3)cc1 | -2.2 | -6.3 | 8.9* | 4.9 | 0.3 | 3.0
Cn1nc(-c2ccc(OCC(=O)Nc3ccccc3)cc2)c2ccccc2c1=O | nt | -0.9 | -2.9 | -0.1 | nt | 9.3*
Cc1cccc(NC(=O)NNC(=O)c2ccc3ccccc3c2)c1 | 0.8 | -18.3 | -2.4 | -3.9 | 2.6 | -5.1
C[C@H](O)C#Cc1cnc2c(c1)C(=O)N([C@@H](C)CO)C[C@H](C)[C@H](CN(C)Cc1ccccn1)O2 | -0.6 | nt | nt | nt | 2.2 | nt
O=C1C2C(C(=O)N1/N=C/c1cc(Br)cc([N+](=O)[O-])c1O)C1C=CC2C12CC2 (stereo unspecified) | nt | -5.6 | 7.0* | -1.8 | nt | -4.3
Cc1cc(NC(=O)c2cc([N+](=O)[O-])cc([N+](=O)[O-])c2C)no1 | -8.3 | 88.2* | -0.5 | 7.4 | nt | -1.9
SMILES | ERp5 block | PvdQ acylase | IMP-1 inh | PDI turbidity | PglD DTNB | VIM-2 inhibitor
Cc1ccc2nc3c(cc(C(=O)NC4CCCC4)c(=N)n3C3CCCCC3)c(=O)n2c1 | 1.9 | -42.2 | -1.3 | 9.9 | -0.6 | 12.2*
CSc1nnc(-c2ccc([N+](=O)[O-])cc2)o1 | -0.3 | 57.6* | -2.8 | 8.8 | 4.4 | -4.0
O=C(NCCCN1CCOCC1)c1ccc(CS(=O)(=O)c2c(Cl)cccc2Cl)o1 | 5.9 | -13.7 | -5.8 | nt | 7.5 | -3.7
COc1ccc(NC(=O)C2CCCN(C(=O)NC3CCCCC3)C2)cc1OC (stereo unspecified) | nt | 34.3* | 0.1 | 1.0 | -185.3 | -2.6
Cn1nnnc1SCc1ccc(CSc2nnnn2C)cc1 | 1.9 | 5.8 | -1.3 | -1.0 | nt | -2.8
CCOc1ccc(/C=C/C(=O)Nc2ccc(OC)cc2[N+](=O)[O-])cc1 | nt | -2.6 | 0.2 | -3.5 | nt | -1.1
Cc1ccc(S(=O)(=O)Nc2ccc3c(c2)C(=O)N([C@@H](C)CO)C[C@@H](C)[C@H](CN(C)Cc2ccncc2)OCCCC[C@H](C)O3)cc1 | -2.8 | nt | nt | nt | 3.9 | nt
COC(=O)[C@]1(C)N[C@H](CN(C)S(=O)(=O)c2ccc(OC(F)(F)F)cc2)[C@@H]2C(=O)N(C)C(=O)[C@@H]21 | 34.1* | -16.5 | nt | -3.1 | -1.8 | nt
COc1ccc(/C=N/n2c(SC)nnc2-c2ccccc2)c(OC)c1OC | nt | -8.3 | -2.4 | 9.6 | 5.9 | 23.5*
C/C=C/c1ccc([C@@H]2[C@H](CO)N[C@H]2CN(C(=O)c2ccccc2F)C(C)C)cc1 | -5.6 | nt | nt | nt | -0.2 | nt
CC(C)(C)C(=O)Nc1nnc(SCC(=O)NCc2ccco2)s1 | 0.0 | -4.9 | -2.5 | 0.9 | nt | 8.6*
Cc1nc(S(=O)(=O)N2CCN(Cc3ccc(OCCO)cc3)CC2)cn1C | 1.9 | nt | nt | nt | 3.9 | nt
C[C@H](NC(=O)N(C)C[C@H]1OCc2ccccc2-c2c(n(C)c3ccccc23)C(=O)N([C@@H](C)CO)C[C@H]1C)c1ccccc1 | 2.6 | nt | nt | nt | -0.6 | nt
C/C=C/c1ccc2c(c1)O[C@@H](CN(C)S(C)(=O)=O)[C@H](C)CN([C@H](C)CO)S2(=O)=O | 88.3* | nt | nt | nt | 3.7 | nt
CCN1CCN(CC(=O)Nc2c(OC)cccc2OC)CC1 | 0.2 | -8.7 | 5.5* | -3.8 | 4.1 | -2.8
COc1ccc(Cl)cc1NC(=O)Cn1nnc(C(=O)NCc2ccc3c(c2)OCO3)c1N | 7.1 | 2.6 | 17.9* | -7.8 | -3.1 | -0.9
CCOc1ccc(C2=Nn3c(nnc3-c3ccccn3)SC2)cc1 | nt | -4.9 | -1.6 | 4.9 | -3.0 | 7.7*
Cc1nc(NC2=NCN(CCCN3CCOCC3)CN2)nc2c(C)cccc12 | nt | 2.7 | -0.7 | -1.2 | 1.8 | 8.7*
COc1ccc(C2C(C#N)=C(N)N(c3sc4c(c3C#N)CCCC4)C3=C2C(=O)CC(C)(C)C3)cc1 (stereo unspecified) | nt | -7.6 | 4.7* | 1.2 | 5.0 | -0.9
COC(=O)c1ccc(NS(=O)(=O)c2ccc(Cl)cc2)o1 | 2.3 | -12.2 | 2.3 | 4.0 | -0.1 | 0.6
COc1cccc(C(=O)CC(C#N)c2ccc(F)cc2)c1 (stereo unspecified) | -0.9 | 68.8* | -2.0 | 12.6 | -1.4 | -3.4
Cc1ccc(N2CCCn3c2cc(C)c(C#N)c3=O)cc1Cl | nt | 4.8 | -1.1 | -3.0 | 5.1 | 7.8*
O=C(CCS(=O)(=O)c1ccc(Br)cc1)NCc1ccc(F)cc1 | 0.8 | 0.7 | 28.0* | -5.0 | -1.2 | -2.2
COc1ccc(NC(=O)N(C)C[C@@H]2OCCCC[C@@H](C)Oc3ccc(NS(=O)(=O)c4ccc(C)cc4)cc3C(=O)N([C@H](C)CO)C[C@H]2C)cc1 | 2.6 | nt | nt | nt | 6.9 | nt
COc1cc(NC(=O)NS(=O)(=O)c2ccc(C)cc2)cc(OC)c1 | nt | -7.2 | -3.1 | -1.0 | -0.3 | -2.0
